Calls of active or inactive are those of the source. No cut-off for these calls is given here.
How the values were obtained:
[1] = Antiphotoaging activity in HDF assessed as protection against 6 J/cm'2 UVA-induced reduction of cell survival at 5 uM treated 4 hrs before UVA irradiation measured after 24 hrs by MTT assay relative to control; assay type: functional; settings: Homo sapiens, light or radiation study, read-out: Survival
Outline: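 Normal human dermal fibroblasts (passages 5–10) seeded at 10 000 cells/well, grown overnight, exposed to compound at 5 μM for 4 h, then rinsed and irradiated in PBS with 6 J/cm2 UVA (365 nm lamp, 4.762 mW/cm2), after which medium was restored. After 24 h, MTT added for 2 h at 37 °C; formazan dissolved in DMSO, OD 540 nm. Reported as mean ± SD; three independent experiments, triplicate.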

[2] = system: HDF; assay: Antiphotoaging activity in HDF assessed as increase of 6 J/cm'2 UVA-induced mitochondrial membrane potential treated 4 hrs before UVA irradiation using DiOC6 staining by flow cytometry; assay type: functional; settings: Homo sapiens
Outline: (§1)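 Normal fibroblasts (passages 5–10) pretreated 4 h at 5 μM or at various concentrations, then 6 J/cm2 UVA given in PBS (365 nm lamp, 4.762 mW/cm2) or sham-irradiated. Cells trypsinized, pelleted, stained with DiOC6 30 min at room temperature, washed, resuspended in PBS. Read at once by flow cytometry, FL-1 530/30 nm. Three independent experiments.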

[3] = system: HDF; assay: Effect on procollagen 1 type 1 mRNA expression in HDF by quantitative RT-PCR analysis; assay type: functional; settings: Homo sapiens
Outline: (§2)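 Fibroblasts treated with compound alone, UVA alone, or both. Total RNA extracted with Trizol; 2 μg reverse-transcribed. SYBR Green real-time qPCR with 0.3 μM each primer and 100 ng cDNA. GAPDH listed among the amplified genes.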

[4] = system: HDF; assay: Antiphotoaging activity in HDF assessed as protection against 6 J/cm'2 UVA-induced increase of MMP-1 protein expression treated 4 hrs before UVA irradiation by Western blot analysis; assay type: functional; settings: Homo sapiens
Outline: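 Fibroblasts pretreated with 5 μM, then given 6 J/cm2 UVA. Lysed in ice-cold RIPA with protease and phosphatase inhibitors; protein measured by Bradford. Immunoblot with rabbit monoclonal anti-MMP-1, actin as loading control. HRP secondary, chemiluminescence detection, densitometry. Three independent experiments.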

[5] = system: HDF; assay: Effect on senescence-associated-beta-gal expression in HDF using 5-bromo-4-chloro-3-indoyl-beta-galactoside staining by microscopic analysis; assay type: functional; settings: Homo sapiens
[6] = system: HDF; assay: Effect on ROS production in HDF at 5 uM after 4 hrs using DCFH-DA staining by flow cytometry; assay type: functional; settings: Homo sapiens
Outline: (§3)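 Fibroblasts treated 4 h at 5 μM or at various concentrations, then exposed to 6 J/cm2 UVA in PBS (365 nm peak) or sham-irradiated. Loaded with DCFH-DA 10 μM for 30 min at 37 °C. DCF fluorescence read by flow cytometry on FL-1. Three independent experiments.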

[7] = system: HDF; assay: Antiphotoaging activity in HDF assessed as protection against 6 J/cm'2 UVA-induced reduction of cell proliferation at 1 to 5 uM measured after 24 hrs by irradiation by MTT assay; assay type: functional; settings: Homo sapiens, TDE = time-dependent effect
Outline: (§4)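 Fibroblasts seeded at 10 000 cells/well and left overnight. Pretreated with 0, 1, 2.5 or 5 μM for 2 or 4 h, then given 6 J/cm2 UVA in PBS; medium added back. After 24 h, MTT 2 h at 37 °C, formazan dissolved in DMSO, OD read at 540 nm. Three independent experiments.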

[8] = system: HDF; assay: Antiphotoaging activity in HDF assessed as protection against 6 J/cm'2 UVA-induced increase of MMP-1 mRNA expression treated 4 hrs before UVA irradiation by quantitative RT-PCR analysis; assay type: functional; settings: Homo sapiens; outline: as §2
[9] = system: HDF; assay: Antiphotoaging activity in HDF assessed as protection against 6 J/cm'2 UVA-induced reduction of elastin mRNA expression treated 4 hrs before UVA irradiation by quantitative RT-PCR analysis; assay type: functional; settings: Homo sapiens; outline: as §2
[10] = system: HDF; assay: Effect on fibronectin mRNA expression in HDF by quantitative RT-PCR analysis; assay type: functional; settings: Homo sapiens; outline: as §2
[11] = system: HDF; assay: Effect on TIMP-1 mRNA expression in HDF by quantitative RT-PCR analysis; assay type: functional; settings: Homo sapiens; outline: as §2
[12] = system: HDF; assay: Antiphotoaging activity in HDF assessed as protection against 6 J/cm'2 UVA-induced reduction of ATP level at 5 uM treated 4 hrs before UVA irradiation by bioluminescent assay; assay type: functional; settings: Homo sapiens
Outline: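 Fibroblasts exposed 4 h to compound at 5 μM, then irradiated with 6 J/cm2 UVA in PBS. Cells lysed at once and debris spun off. Supernatant ATP measured by luciferin–luciferase bioluminescence. Expressed as percent of unirradiated, untreated control. Three independent experiments.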

[13] = system: HDF; assay: Antiphotoaging activity in HDF assessed as protection against 6 J/cm'2 UVA-induced reduction of fibronectin mRNA expression treated 4 hrs before UVA irradiation by quantitative RT-PCR analysis; assay type: functional; settings: Homo sapiens; outline: as §2
[14] = system: HDF; assay: Antiphotoaging activity in HDF assessed as protection against 6 J/cm'2 UVA-induced reduction of procollagen 1 type 1 mRNA expression treated 4 hrs before UVA irradiation by quantitative RT-PCR analysis; assay type: functional; settings: Homo sapiens; outline: as §2
[15] = system: HDF; assay: Effect on mitochondrial membrane potential in HDF at 5 uM after 4 hrs using DiOC6 staining by flow cytometry; assay type: functional; settings: Homo sapiens; outline: as §1
[16] = system: HDF; assay: Antiphotoaging activity in HDF assessed as protection against 6 J/cm'2 UVA-induced reduction of COL1alpha1 mRNA expression treated 4 hrs before UVA irradiation by quantitative RT-PCR analysis; assay type: functional; settings: Homo sapiens; outline: as §2
[17] = system: HDF; assay: Effect on COL1alpha1 mRNA expression in HDF by quantitative RT-PCR analysis; assay type: functional; settings: Homo sapiens; outline: as §2
[18] = system: HDF; assay: Effect on MMP-1 mRNA expression in HDF by quantitative RT-PCR analysis; assay type: functional; settings: Homo sapiens; outline: as §2
[19] = system: HDF; assay: Antiphotoaging activity in HDF assessed as reduction of 6 J/cm'2 UVA-induced ROS production treated 4 hrs before UVA irradiation using DCFH-DA staining by flow cytometry; assay type: functional; settings: Homo sapiens; outline: as §3
[20] = system: HDF; assay: Antiphotoaging activity in HDF assessed as protection against 6 J/cm'2 UVA-induced reduction of TIMP-1 mRNA expression treated 4 hrs before UVA irradiation by quantitative RT-PCR analysis; assay type: functional; settings: Homo sapiens; outline: as §2
[21] = system: HDF; assay: Effect on elastin mRNA expression in HDF by quantitative RT-PCR analysis; assay type: functional; settings: Homo sapiens; outline: as §2
[22] = organism: Mus musculus; assay: Antiphotoaging activity in ICR mouse assessed as reduction of 3 J/cm'2 UVA-induced epidermal hypertrophy at 0.5 gram per square in dorsal skin immediately after UVA irradiation 3 times a week for up to 12 weeks; assay type: functional, organism-based
Outline: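 Female ICR mice, six weeks old, n = 4 per group, dorsal skin shaved. Given 3 J/cm2 UVA (4.762 mW/cm2), then 0.1% emulsion (Tefose 63 base) applied topically at 0.5 g per square right after irradiation. Done three times weekly for up to 12 weeks (total 108 J/cm2). Skin taken after final irradiation for histology.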

[23] = system: HDF; assay: Antiphotoaging activity in HDF assessed as protection against 6 J/cm'2 UVA-induced reduction of cell proliferation treated 2 to 4 hrs before UVA irradiation measured after 24 hrs by MTT assay; assay type: functional; settings: Homo sapiens; outline: as §4
[24] = system: HDF; assay: Antiphotoaging activity in HDF assessed as reduction of 6 J/cm'2 UVA-induced senescence-associated-beta-gal positive cells treated 4 hrs before UVA irradiation using 5-bromo-4-chloro-3-indoyl-beta-galactoside staining by microscopic analysis; assay type: functional; settings: Homo sapiens

COc1ccc(-c2nnn3c2CCCC3)cc1
viability at 5 µM [1]: 54%

Nc1ccccc1C#Cc1nnn2c1CCC2
viability at 5 µM [1]: 71.2%

C(#Cc1nnn2c1CCCC2)c1ccccc1
viability at 5 µM [1]: 68.7%

COc1ccc(C#Cc2nnn3c2CCCC3)cc1
viability at 5 µM [1]: 73%

O=[N+]([O-])c1ccc(C#Cc2nnn3c2CCC3)cc1
viability at 5 µM [1]: 84.1%

O=[N+]([O-])c1cccc(-c2nnn3c2CCCC3)c1
viability at 5 µM [1]: 62%

COc1cccc(-c2nnn3c2CCCC3)c1
viability at 5 µM [1]: 63.7%

c1ccc(-c2nnn3c2CCCC3)cc1
viability at 5 µM [1]: 57%

COc1cccc(-c2nnn3c2CCC3)c1
viability at 5 µM [1]: 58%

O=[N+]([O-])c1cccc(C#Cc2nnn3c2CCC3)c1
viability at 5 µM [1]: 88.2%

CCc1ccc(C#Cc2nnn3c2CCCC3)cc1
viability at 5 µM [1]: 55.7%

O=[N+]([O-])c1cccc(C#Cc2nnn3c2CCCC3)c1
viability at 5 µM [1]: 71.3%

O=[N+]([O-])c1cccc(-c2nnn3c2CCC3)c1
viability at 5 µM [1]: 52.8%

C(#Cc1nnn2c1CCC2)c1ccccc1
viability at 5 µM [1]: 62.7%

O=[N+]([O-])c1ccc(-c2nnn3c2CCC3)cc1
viability at 5 µM [1]: 70%

Fc1ccccc1C#Cc1nnn2c1CCCC2
viability at 5 µM [1]: 78.9%

COc1ccc(C#Cc2nnn3c2CCC3)cc1
viability at 5 µM [1]: 73.2%

COc1cccc(C#Cc2nnn3c2CCC3)c1
Activity [2]: Dose-dependent effect
viability at 5 µM [1]: 95.3%
Activity [3]: inactive
Activity [4]: Active
Activity [5]: inactive
Activity [6]: inactive
Activity [7]: tde
Activity [8]: Active
Activity [9]: Active
Activity [10]: inactive
Activity [11]: inactive
Activity [12]: Active
Activity [13]: Active
Activity [14]: Active
Activity [15]: inactive
Activity [16]: Active
Activity [17]: inactive
Activity [18]: inactive
Activity [19]: Dose-dependent effect
Activity [20]: Active
Activity [21]: inactive
Activity [22]: Active
Activity [23]: Dose-dependent effect
Activity [24]: Active

Nc1ccccc1-c1nnn2c1CCCC2
viability at 5 µM [1]: 61%

c1ccc(-c2nnn3c2CCC3)cc1
viability at 5 µM [1]: 61.1%

O=[N+]([O-])c1ccc(-c2nnn3c2CCCC3)cc1
viability at 5 µM [1]: 52%

Fc1ccccc1C#Cc1nnn2c1CCC2
viability at 5 µM [1]: 75.2%

COc1cccc(C#Cc2nnn3c2CCCC3)c1
viability at 5 µM [1]: 61.9%

CCc1ccc(C#Cc2nnn3c2CCC3)cc1
viability at 5 µM [1]: 80.7%

COc1ccc(-c2nnn3c2CCC3)cc1
viability at 5 µM [1]: 70.3%

From ChEMBL document CHEMBL2396654, “Discovery, synthetic methodology, and biological evaluation for antiphotoaging activity of bicyclic[1,2,3]triazoles: in vitro and in vivo studies” (2013)
